Test results as given in ChEMBL document CHEMBL1149144, “Structure-based design of potent retinoid X receptor alpha agonists” (J Med Chem, 2004).
pEC50, pKi: −log10 of the molar value. Values belong to the molecule of their own block, whether it stands above or below them.

What was measured:
[1] = molecular target: T1, Retinoic acid receptor RXR-alpha (Homo sapiens, UniProt P19793); test: Binding affinity for retinoid X receptor alpha (RXRalpha), using 9-cis-[3H]-retinoic acid
T1 sequence (P19793 whole entry): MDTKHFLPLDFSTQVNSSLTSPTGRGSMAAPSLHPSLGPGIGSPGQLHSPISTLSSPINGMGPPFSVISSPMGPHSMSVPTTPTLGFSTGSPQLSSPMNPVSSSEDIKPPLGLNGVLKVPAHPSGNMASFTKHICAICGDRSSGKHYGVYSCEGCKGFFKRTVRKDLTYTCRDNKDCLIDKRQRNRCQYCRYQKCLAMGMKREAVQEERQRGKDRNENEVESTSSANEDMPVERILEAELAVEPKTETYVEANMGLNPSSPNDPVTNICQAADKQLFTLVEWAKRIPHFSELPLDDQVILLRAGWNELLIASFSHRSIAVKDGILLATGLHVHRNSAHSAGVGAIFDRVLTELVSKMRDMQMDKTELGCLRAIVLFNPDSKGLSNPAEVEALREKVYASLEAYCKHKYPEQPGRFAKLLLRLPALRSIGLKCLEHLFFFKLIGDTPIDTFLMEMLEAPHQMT
In short: (§1)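 Scintillation proximity binding assay; Ki from competition of 2.5 nM 9-cis-RA at RXRα and RARα, with test compound up to 10 µM.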

[2] = molecular target: T2, Retinoic acid receptor alpha (Homo sapiens, UniProt P10276); test: Effective concentration for Retinoic acid receptor alpha activity in CV-1 cells; format: functional, cell-based
T2 sequence (P10276 whole entry): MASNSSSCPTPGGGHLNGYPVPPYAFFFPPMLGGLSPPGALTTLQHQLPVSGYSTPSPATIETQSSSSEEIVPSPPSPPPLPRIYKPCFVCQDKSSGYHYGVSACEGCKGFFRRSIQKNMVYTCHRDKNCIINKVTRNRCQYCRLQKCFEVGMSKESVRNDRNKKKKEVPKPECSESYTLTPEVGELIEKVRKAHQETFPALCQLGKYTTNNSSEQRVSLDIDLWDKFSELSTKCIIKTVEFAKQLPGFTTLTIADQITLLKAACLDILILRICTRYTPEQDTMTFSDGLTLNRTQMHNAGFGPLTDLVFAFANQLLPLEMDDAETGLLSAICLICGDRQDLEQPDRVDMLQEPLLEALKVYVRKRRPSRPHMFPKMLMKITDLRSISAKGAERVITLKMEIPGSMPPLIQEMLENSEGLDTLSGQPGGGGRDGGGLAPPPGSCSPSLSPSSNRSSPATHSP
In short: (§2)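 CV-1 monkey kidney cells transiently transfected with a full-length hRXRα expression vector (RXRα) or a GAL4-hRARα vector (RARα), each with an RXRα- or RARα-responsive reporter gene construct. Top concentration 10 µM; EC50 calculated from the reporter response.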

[3] = molecular target: T1, Retinoic acid receptor RXR-alpha; test: Effective concentration for Retinoid X receptor alpha activity in CV-1 cells; format: functional, cell-based; in short: as §2
[4] = molecular target: T2, Retinoic acid receptor alpha; test: Binding affinity for retinoic acid receptor alpha (RARalpha), using 9-cis-[3H]-retinoic acid; in short: as §1
[5] = molecular target: T1, Retinoic acid receptor RXR-alpha; test: Effective concentration for Retinoid X receptor alpha activity in CV-1 cells; Partial agonist; format: functional, cell-based; in short: as §2
Mus musculus [6] = test: Effect on percent change in weight of liver to body at 10 mg/kg was measured in vivo in mice; format: functional
In short: (§3)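 Male diabetic db/db mice given vehicle or compound in vehicle orally.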

Mus musculus [7] = test: Effect on percent change in weight of liver to body at 100 mg/kg was measured in vivo in mice; format: functional; in short: as §3
Mus musculus [8] = test: Effect on percent change in weight of liver to body at 30 mg/kg was measured in vivo in mice; format: functional; in short: as §3
Mus musculus [9] = test: Effect on nonesterified free fatty acid at 10 mg/kg was measured in vivo in mice; format: functional; in short: as §3
Mus musculus [10] = test: Effect on nonesterified free fatty acid at 100 mg/kg was measured in vivo in mice; format: functional; in short: as §3
Mus musculus [11] = test: Effect on nonesterified free fatty acid at 30 mg/kg was measured in vivo in mice; format: functional; in short: as §3
Mus musculus [12] = test: Effect on lipid hydrolysis at 30 mg/kg was measured in vivo in mice; format: functional
In short: (§4)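 Male diabetic db/db mice were given the test agent orally in vehicle, with a vehicle-only control group.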

Mus musculus [13] = test: Effect on aspartate aminotransferase release by liver at 10 mg/kg was measured in vivo in mice; format: functional; in short: as §3
Mus musculus [14] = test: Effect on aspartate aminotransferase release by liver at 100 mg/kg was measured in vivo in mice; format: functional; in short: as §3
Mus musculus [15] = test: Effect on aspartate aminotransferase release by liver at 30 mg/kg was measured in vivo in mice; format: functional; in short: as §3
Mus musculus [16] = test: Effect on lipid hydrolysis at 10 mg/kg was measured in vivo in mice; format: functional; in short: as §4
Mus musculus [17] = test: Effect on lipid hydrolysis at 100 mg/kg was measured in vivo in mice; format: functional; in short: as §4
Mus musculus [18] = test: Antihyperglycemic activity of compound at 10 mg/kg was determined in vivo in mice; format: functional; in short: as §4
Mus musculus [19] = test: Antihyperglycemic activity of compound at 10 mg/kg was measured as percent glycosylated hemoglobin in vivo in mice; format: functional; in short: as §3
Mus musculus [20] = test: Antihyperglycemic activity of compound at 100 mg/kg was determined in vivo in mice; format: functional; in short: as §4
Mus musculus [21] = test: Antihyperglycemic activity of compound at 100 mg/kg was measured as percent glycosylated hemoglobin in vivo in mice; format: functional; in short: as §3
Mus musculus [22] = test: Antihyperglycemic activity of compound at 30 mg/kg was determined in vivo in mice; format: functional; in short: as §4
Mus musculus [23] = test: Antihyperglycemic activity of compound at 30 mg/kg was measured as percent glycosylated hemoglobin in vivo in mice; format: functional; in short: as §3
Rattus norvegicus [24] = test: Antihyperglycemic activity of compound at 10 mg/kg was determined in vivo in rats; format: functional
In short: (§5)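 Male Zucker diabetic fatty (ZDF) rats were given the test agent orally in vehicle, with a vehicle-only control group.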

Rattus norvegicus [25] = test: Antihyperglycemic activity of compound at 10 mg/kg was measured as percent glycosylated hemoglobin in vivo in rats; format: functional
In short: (§6)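 Male Zucker diabetic fatty (ZDF) rats dosed orally with vehicle or compound in vehicle.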

Rattus norvegicus [26] = test: Antihyperglycemic activity of compound at 3 mg/kg was determined in vivo in rats; format: functional; in short: as §5
Rattus norvegicus [27] = test: Antihyperglycemic activity of compound at 3 mg/kg was measured as percent glycosylated hemoglobin in vivo in rats; format: functional; in short: as §6
Rattus norvegicus [28] = test: Antihyperglycemic activity of compound at 30 mg/kg was measured as percent glycosylated hemoglobin in vivo in rats; format: functional; in short: as §6
Rattus norvegicus [29] = test: Antihyperglycemic activity of compound was determined in vivo in rats; format: functional; in short: as §5
Rattus norvegicus [30] = test: Effect on aspartate aminotransferase release by liver at 10 mg/kg was measured in vivo in rats; format: functional; in short: as §6
Rattus norvegicus [31] = test: Effect on aspartate aminotransferase release by liver at 3 mg/kg was measured in vivo in rats; format: functional; in short: as §6
Rattus norvegicus [32] = test: Effect on aspartate aminotransferase release by liver at 30 mg/kg was measured in vivo in rats; format: functional; in short: as §6
Rattus norvegicus [33] = test: Effect on lipid hydrolysis at 10 mg/kg was measured in vivo in rats; format: functional; in short: as §5
Rattus norvegicus [34] = test: Effect on lipid hydrolysis at 3 mg/kg was measured in vivo in rats; format: functional; in short: as §5
Rattus norvegicus [35] = test: Effect on lipid hydrolysis at 30 mg/kg was measured in vivo in rats; format: functional; in short: as §5
Rattus norvegicus [36] = test: Effect on nonesterified free fatty acid at 10 mg/kg was measured in vivo in rats; format: functional; in short: as §6
Rattus norvegicus [37] = test: Effect on nonesterified free fatty acid at 3 mg/kg was measured in vivo in rats; format: functional; in short: as §6
Rattus norvegicus [38] = test: Effect on nonesterified free fatty acid at 30 mg/kg was measured in vivo in rats; format: functional; in short: as §6
Rattus norvegicus [39] = test: Effect on percent change in weight of liver to body at 10 mg/kg was measured in vivo in rats; format: functional; in short: as §6
Rattus norvegicus [40] = test: Effect on percent change in weight of liver to body at 3 mg/kg was measured in vivo in rats; format: functional; in short: as §6
Rattus norvegicus [41] = test: Effect on percent change in weight of liver to body at 30 mg/kg was measured in vivo in rats; format: functional; in short: as §6

Compound: O=C1NC(=O)/C(=C/c2ccc(-c3cccc(C(F)(F)F)c3)o2)S1
- pKi [1]: 5.13

Compound: CC1(C)CCC(C)(C)c2cc(Cc3coc(/C=C/C(=O)O)c3)ccc21
- pKi [1]: 6.86
- pKi [4]: < 6.00

Compound: CC1(C)CCC(C)(C)c2cc(C3CCCc4oc(/C=C/C(=O)O)cc43)ccc21 (racemic)
- Activity (Mus musculus [6]): 8.23%
- Activity (Mus musculus [7]): 9.33%
- Activity (Mus musculus [8]): 8.58%
- Activity (Mus musculus [9]): 0.45 m equiv l-1
- Activity (Mus musculus [10]): 0.4 m equiv l-1
- Activity (Mus musculus [11]): 0.56 m equiv l-1
- Activity (Mus musculus [12]): 83 mg/dL
- Activity (Mus musculus [13]): 137 U l-1
- Activity (Mus musculus [14]): 158 U l-1
- Activity (Mus musculus [15]): 116 U l-1
- Activity (Mus musculus [16]): 91 mg/dL
- Activity (Mus musculus [17]): 62 mg/dL
- Activity (Mus musculus [18]): 346 mg/dL
- Activity (Mus musculus [19]): 9.41%
- Activity (Mus musculus [20]): 233 mg/dL
- Activity (Mus musculus [21]): 8.51%
- Activity (Mus musculus [22]): 309 mg/dL
- Activity (Mus musculus [23]): 8.84%
- Activity (Rattus norvegicus [24]): 129 mg/dL
- Activity (Rattus norvegicus [25]): 7.44%
- Activity (Rattus norvegicus [26]): 147 mg/dL
- Activity (Rattus norvegicus [27]): 7.75%
- Activity (Rattus norvegicus [28]): 7.04%
- Activity (Rattus norvegicus [29]): 118 mg/dL
- Activity (Rattus norvegicus [30]): 108 U l-1
- Activity (Rattus norvegicus [31]): 98 U l-1
- Activity (Rattus norvegicus [32]): 136 U l-1
- Activity (Rattus norvegicus [33]): 2199 mg/dL
- Activity (Rattus norvegicus [34]): 2462 mg/dL
- Activity (Rattus norvegicus [35]): 1353 mg/dL
- Activity (Rattus norvegicus [36]): 0.49 m equiv l-1
- Activity (Rattus norvegicus [37]): 0.8 m equiv l-1
- Activity (Rattus norvegicus [38]): 0.38 m equiv l-1
- Activity (Rattus norvegicus [39]): 6.56%
- Activity (Rattus norvegicus [40]): 5.74%
- Activity (Rattus norvegicus [41]): 7.06%
- pKi [1]: 8.22
- pEC50 [2]: < 5.00
- pEC50 [3]: 8.52
- pKi [4]: < 6.00

Compound: CC1(C)CCC(C)(C)c2cc(C3CCCc4oc(/C=C/C(=O)O)cc43)ccc21 (single isomer, unassigned)
- pKi [1]: 6.70
- pEC50 [2]: < 5.00
- pEC50 [3]: 7.40
- pKi [4]: < 6.00

Compound: CC1(C)CCC(C)(C)c2cc(C3CCCc4oc(/C=C/C(=O)O)cc43)ccc21 (stereo in doubt)
- pKi [1]: 8.30
- pEC50 [2]: < 5.00
- pEC50 [3]: 8.30
- pKi [4]: < 6.00

Compound: CC1(C)CCC(C)(C)c2cc(C3CCCc4oc(/C=C/C(=O)O)cc43)ccc21 (stereo in doubt; 60)
- pKi [1]: 7.05
- pEC50 [2]: < 6.10
- pEC50 [3]: 7.01
- pKi [4]: < 6.00

Further lines, results first:

- pKi [1]: 6.80
- pEC50 [2]: < 5.00
- pEC50 [3]: 6.97
- pKi [4]: < 6.00
Compound: Cc1oc(/C=C/C(=O)O)cc1Cc1ccc2c(c1)C(C)(C)CCC2(C)C

- pKi [1]: 7.40
- pEC50 [2]: < 5.00
- pEC50 [3]: 7.70
- pKi [4]: < 6.00
Compound: CC1(C)CCC(C)(C)c2cc(C3CCCc4sc(/C=C/C(=O)O)cc43)ccc21 (stereo not given)

- pKi [1]: 6.80
- pEC50 [3]: 7.38
- pKi [4]: < 6.00
Compound: CC1(C)CCC(C)(C)c2cc(C3CCCc4oc(/C=C/C(=O)O)nc43)ccc21 (stereo not given)

- pKi [1]: 7.00
- pEC50 [2]: < 5.00
- pEC50 [5]: 6.86
- pKi [4]: < 6.00
Compound: CCCOc1cc2c(cc1C1CCCc3oc(/C=C/C(=O)O)cc31)C(C)(C)CCC2(C)C (stereo not given)
